# In ChEMBL document CHEMBL1127292, “Inhibition of myeloperoxidase release from rat polymorphonuclear leukocytes by a series of azachalcone derivatives” (J Med Chem, 1994):
# pIC50: −log10 of the molar value.
# What was measured:
# Rattus norvegicus [1] = species on record: Rattus norvegicus; assay: Ability to inhibit N-formyl-methionyl-leucyl-phenylalanine (fMLP)-stimulated release of myeloperoxidase (MPO) from rat polymorphonuclear leukocytes (PMN).; type: functional
# Procedure, shortened: (§1)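 Peritoneal PMN were taken from Harlan Sprague-Dawley rats (150-250 g), with >90% viability by trypan blue and >90% PMN by Wright-Giemsa stain. Cells in suspension (2 × 10^7 cells/mL) were stimulated with 0.1 μM fMLP for 30 min at 37 °C in the presence of test agent. MPO in the supernatant was measured by MPO-catalyzed oxidation of o-dianisidine.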
# Rattus norvegicus [2] = species on record: Rattus norvegicus; assay: Tested for ability at 50 uM to inhibit N-formyl-methionyl-leucyl-phenylalanine (fMLP) stimulated release of Myeloperoxidase (MPO) from rat polymorphonuclear leukocytes (PMN); type: functional; procedure, shortened: as §1
Compound,pIC50 (Rattus norvegicus [1]),inhibition at 50 µM (Rattus norvegicus [2]) [%]
N#Cc1cccc(C(=O)/C=C/c2ccncc2)c1,4.07,–
CSc1ccc(C(=O)/C=C/c2ccncc2)cc1,4.48,–
N#Cc1ccc(C(=O)/C=C/c2ccncc2)cc1,3.91,–
O=C(/C=C/c1ccncc1)c1ccc(C(F)(F)F)cc1,3.69,–
O=C(/C=C/c1ccncc1)c1ccccc1,4.31,–
O=C(c1ccccc1)c1ccc2ncccc2c1,< 4.00,–
COc1cc(/C=C\C(=O)c2ccncc2)cc(OC)c1OC,–,28
O=c1cc(-c2cccnc2)oc2ccccc12,< 4.00,–
O=C(c1ccccc1)c1cccc(-c2cccnc2)c1,< 4.00,–
O=C1c2ccccc2-c2cccc(-c3cccnc3)c21,< 4.00,–
O=C(C#Cc1ccncc1)c1ccccc1,4.80,–
O=C(c1ccccc1)c1ccccc1-c1cccnc1,< 4.00,–
O=C(/C=C/c1ccncc1)c1ccco1,4.30,–
O=C1c2ccccc2-c2ccc(-c3cccnc3)cc21,< 4.00,–
O=C(/C=C/c1ccncc1)c1cccc(C(F)(F)F)c1,4.39,–
O=C(/C=C/c1ccncc1)c1ccc(Cl)cc1,4.22,–
O=C(c1ccccc1)c1ccc(-c2cccnc2)cc1,< 4.00,–
C(=C\c1noc2ccccc12)/c1ccncc1,< 4.00,–
O=C(/C=C/c1ccncc1)c1cccs1,4.52,–

# Now from value to molecule, other results behind:
pIC50 (Rattus norvegicus [1]),Compound,inhibition at 50 µM (Rattus norvegicus [2]) [%]
4.96,CN(C)c1ccc(C(=O)/C=C/c2ccncc2)cc1,–
< 4.00,CO/N=C(\C=C\c1ccncc1)c1cc(OC)c(OC)c(OC)c1,–
4.16,O=C(/C=C/c1ccncc1)c1cccc(Cl)c1,–
< 4.00,COc1cc(C(O)/C=C/c2ccncc2)cc(OC)c1OC (stereo not drawn),–
4.33,CC(C)(C)c1ccc(C(=O)/C=C/c2ccncc2)cc1,–
< 4.30,COc1cc(C(=O)/C=C/c2cc[n+](C)cc2)cc(OC)c1OC,–
4.72,CN(C)c1cccc(C(=O)/C=C/c2ccncc2)c1,–
< 4.00,COc1cc(C(=O)CCc2ccncc2)cc(OC)c1OC,–
4.74,COc1cc(C(=O)/C=C/c2ccccn2)cc(OC)c1OC,–
< 4.00,COc1cc(C(=O)/C=C(\C)c2ccncc2)cc(OC)c1OC,–
4.41,Cc1cccc(C(=O)/C=C/c2ccncc2)c1,–
< 4.00,COc1cc(C(=O)/C(C)=C/c2ccncc2)cc(OC)c1OC,–
4.52,COc1cc(C(=O)/C=C/c2cccnc2)cc(OC)c1OC,–
5.15,COc1cc(C(=O)/C=C/c2ccncc2)cc(OC)c1OC,–
